Data set [1] concerns Rattus norvegicus. The data set is described as follows: Compound was tested for hypotensive activity by measuring the average change in mean arterial blood pressure in mmHg after 24 hr at 15 mg/Kg oral dosing of a conscious rat. The class given is functional, Artery. The method in brief:
(§1)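 Restrained (towel-wrapped, to raise sympathetic tone) conscious female Sprague-Dawley rats with chronic indwelling aortic cannulas exteriorized at the nape; blood pressure recorded directly by transducer before and 4 and 24 h after oral dosing. Compound suspended in carboxymethylcellulose vehicle, 10 mL/kg; doses 50 to 0.05 mg/kg. Two rats averaged per time point; average change ≥5 mmHg taken as significant (p < 0.05).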

The subject of data set [2] is Rattus norvegicus. The data set is described as follows: Compound was tested for hypotensive activity by measuring the average change in mean arterial blood pressure in mmHg after 24 hr at 0.15 mg/Kg oral dosing of a conscious rat. The class given is functional, Artery. The method in brief: as §1
In data set [3] the test system is Rattus norvegicus. Description: Compound was tested for hypotensive activity by measuring the average change in mean arterial blood pressure in mmHg after 4 hr at 0.15 mg/Kg oral dosing of a conscious rat. The format is functional, Artery. Put shortly:
as §1

The subject of data set [4] is Rattus norvegicus. Description: Compound was tested for hypotensive activity by measuring the average change in mean arterial blood pressure in mmHg after 4 hr at 1.5 mg/Kg oral dosing of a conscious rat. The format is functional, Artery. The method in brief: as §1
The test system of data set [5] is Rattus norvegicus. The data set is described as follows: Compound was tested for hypotensive activity by measuring the average change in mean arterial blood pressure in mmHg after 24 hr at 0.05 mg/Kg oral dosing of a conscious rat. The class given is functional, Artery. Put shortly:
as §1

In data set [6] the test system is Rattus norvegicus. Description: Compound was tested for hypotensive activity by measuring the average change in mean arterial blood pressure in mmHg after 24 hr at 0.5 mg/Kg oral dosing of a conscious rat. The class given is functional, Artery. The method in brief: as §1
For data set [7], the species on record is Mus musculus. Description: Lowest dose of compound associated with unacceptable clinical signs. The format is functional.
Data set [8] concerns Rattus norvegicus. The data set is described as follows: Compound was tested for hypotensive activity by measuring the average change in mean arterial blood pressure in mmHg after 4 hr at 0.5 mg/Kg oral dosing of a conscious rat. The class given is functional, Artery. The method in brief: as §1
Data set [9] is filed under the species Mus musculus. The data set is described as follows: Lowest dose of compound associated with clinical signs. The format is functional.
Data set [10] in a line: Acute toxicity was determined in mice. The format is organism-based. The conditions noted are these: mouse, in vivo.
Data set [11] relates to Rattus norvegicus. Description: Compound was tested for hypotensive activity by measuring the average change in mean arterial blood pressure in mmHg after 4 hr at 0.05 mg/Kg oral dosing of a conscious rat. The format is functional, Artery. The method in brief: as §1
In data set [12] the test system is Rattus norvegicus. Description: Compound was tested for hypotensive activity by measuring the average change in mean arterial blood pressure in mmHg after 4 hr at 15 mg/Kg oral dosing of a conscious rat. The class given is functional, Artery. The method in brief: as §1
For data set [13], the system named is Rattus norvegicus. Description: Compound was tested for hypotensive activity by measuring the average change in mean arterial blood pressure in mmHg after 24 hr at 1.5 mg/Kg oral dosing of a conscious rat. The class given is functional, Artery. Put shortly:
as §1

One may read the LD50 as the dose at which mortality reaches 50%. Turning to `O=C(c1ccc(Nc2ccnc3cc(C(F)(F)F)ccc23)cc1)N1CCN(S(=O)(=O)c2ccc(F)cc2)CC1` [LOSULAZINE], the Activity with Rattus norvegicus [1] is listed as -25 mmHg; in the data set with Rattus norvegicus [2], -14 mmHg; in the data set with Rattus norvegicus [3] it was -12 mmHg; with Rattus norvegicus [4], -17 mmHg; in the data set with Rattus norvegicus [5] it was -2 mmHg; in the data set with Rattus norvegicus [6], -15 mmHg. Further, the Activity in the data set with Rattus norvegicus [8] is reported as -10 mmHg; in the data set on Rattus norvegicus [11], -6 mmHg; in the data set with Rattus norvegicus [12], -19 mmHg; in the data set on Rattus norvegicus [13], -21 mmHg. For the same compound, the Dose was over 3160 mg/kg in the data set listed under Mus musculus [7] and 100 mg/kg in the data set listed under Mus musculus [9]. Moreover, the LD50 in [10] is over 3160 mg/kg.

Values taken from ChEMBL document CHEMBL1123201, “7-(Trifluoromethyl)-4-aminoquinoline hypotensives: novel peripheral sympatholytics” (J Med Chem, 1986).
